From ChEMBL document CHEMBL3616436, “Synthesis, cytotoxicity and antimicrobial activity of thiourea derivatives incorporating 3-(trifluoromethyl)phenyl moiety” (Eur J Med Chem, 2015)
Values after ≈ are worked out from the molar mass of the structure shown. Active and inactive are the calls of the source. No cut-off for these calls is given here.

Legend:
[1] = Cytotoxicity against human MT4 cells; type: cell-based
[2] = system: Vesicular stomatitis virus; assay: Antiviral activity against Vesicular stomatitis virus ATCC VR 1540 infected in African green monkey Vero 76 cells assessed as reduction of virus-plaque formation after 2 days by crystal violet staining; type: functional, organism-based; details: ATCC VR 1540, Vero, 48 h
[3] = system: Human immunodeficiency virus 1; assay: Antiviral activity against HIV1 3B infected in human MT4 cells assessed as protection against virus-induced cytopathogenicity by MTT assay; type: functional, organism-based; details: Human immunodeficiency virus 1, 3B
[4] = Cytotoxicity against bovine MDBK cells assessed as cell viability after 48 to 96 hrs by MTT assay; type: cell-based, Bos taurus; details: cattle
[5] = Antiviral activity against Bovine viral diarrhea virus 1-NADL ATCC VR-534 infected in MDBK cells assessed as protection against virus-induced cytopathogenicity after 3 to 4 days by MTT assay; type: functional, cell-based; details: Bovine viral diarrhea virus isolates and strains, ATCC VR-534, MDBK
Summary of the method: (§1)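 Cells seeded in 96-well plates (BHK 5x10^4, MDBK 3x10^4 cells/well), grown overnight to confluence, infected at m.o.i. 0.01 (BHK for Reo-1, MDBK for BVDV); serial compound dilutions in maintenance medium with 0.5% inactivated FBS added after 1 h; viability by MTT after 3–4 days at 37°C; EC50 for 50% protection by linear regression.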

[6] = Cytotoxicity against BHK cells assessed as cell viability after 48 to 96 hrs by MTT assay; type: cell-based, Mesocricetus auratus; details: hamster
Yellow fever virus = assay: Antiviral activity against Yellow fever virus 17D infected in BHK cells assessed as protection against virus-induced cytopathogenicity after 3 to 4 days by MTT assay; type: functional, cell-based
[7] = system: Mammalian orthoreovirus 1; assay: Antiviral activity against Reovirus type-1 ATCC VR-214 infected in BHK cells assessed as protection against virus-induced cytopathogenicity after 3 to 4 days by MTT assay; type: functional, cell-based; details: Mammalian orthoreovirus 1, ATCC VR-214, BHK; summary of the method: as §1
[8] = Cytotoxicity against African green monkey Vero 76 cells assessed as cell viability after 48 to 96 hrs by crystal violet staining; type: cell-based; details: chlorocebus sabaeus
Coxsackievirus B5 = assay: Antiviral activity against Human coxsackievirus B5 ATCC VR-29 infected in African green monkey Vero 76 cells assessed as reduction of virus-plaque formation after 3 days by crystal violet staining; type: functional, organism-based; details: Enterovirus B, ATCC VR-29, Vero, 72 h
Summary of the method: (§2)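 Plaque reduction: Vero-76 at 2x10^5 cells/well grown to confluent monolayers, infected 2 h at 50–100 PFU/well; after removing unadsorbed virus, overlay of D-MEM, 1% inactivated FBS, 0.75% methylcellulose with or without serial compound dilutions; 3 days at 37°C, fixed and stained with crystal violet in 50% ethanol, plaques counted; EC50 by linear regression.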

Poliovirus 1 = assay: Antiviral activity against Poliovirus type 1 ATCC VR-1562 infected in African green monkey Vero 76 cells assessed as reduction of virus-plaque formation after 2 days by crystal violet staining; type: functional, organism-based; details: Enterovirus C, ATCC VR-1562, Vero, 48 h
Vaccinia virus = assay: Antiviral activity against Human Vaccinia virus ATCC VR-1549 infected in African green monkey Vero 76 cells assessed as reduction of virus-plaque formation after 3 days by crystal violet staining; type: functional, organism-based; details: Orthopoxvirus vaccinia, ATCC VR-1549, Vero, 72 h
Human alphaherpesvirus 1 = assay: Antiviral activity against Human herpesvirus 1 KOS ATCC VR-1493 infected in African green monkey Vero 76 cells assessed as reduction of virus-plaque formation after 3 days by crystal violet staining; type: functional, organism-based; details: Human alphaherpesvirus 1, KOS ATCC VR1493, Vero, 72 h; summary of the method: as §2
Staphylococcus aureus [9] = assay: Antimicrobial activity against Staphylococcus aureus NCTC 4163 at 400 ug after 18 hrs by disc-diffusion method; type: functional; details: NCTC 4163, 18 h, read-out: IZ
Summary of the method: (§3)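 Disc diffusion on Mueller-Hinton II agar per CLSI; 9 mm paper discs loaded with 400 µg compound from DMSO solution, dried, placed on agar; growth inhibition zone diameter read after 18 h at 35°C.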

Staphylococcus aureus [10] = assay: Antimicrobial activity against Staphylococcus aureus ATCC 25923 at 400 ug after 18 hrs by disc-diffusion method; type: functional; details: ATCC 25923, 18 h, read-out: IZ; summary of the method: as §3
Staphylococcus aureus [11] = assay: Antimicrobial activity against Staphylococcus aureus ATCC 6538 at 400 ug after 18 hrs by disc-diffusion method; type: functional; details: ATCC 6538, 18 h, read-out: IZ; summary of the method: as §3
Staphylococcus aureus [12] = assay: Antimicrobial activity against Staphylococcus aureus ATCC 29213 at 400 ug after 18 hrs by disc-diffusion method; type: functional; details: ATCC 29213, 18 h, read-out: IZ; summary of the method: as §3
[13] = system: Staphylococcus epidermidis; assay: Antimicrobial activity against Staphylococcus epidermidis ATCC 12228 at 400 ug after 18 hrs by disc-diffusion method; type: functional; details: ATCC 12228, 18 h, read-out: IZ; summary of the method: as §3
[14] = system: Staphylococcus epidermidis; assay: Antimicrobial activity against Staphylococcus epidermidis ATCC 35984 at 400 ug after 18 hrs by disc-diffusion method; type: functional; details: ATCC 35984, 18 h, read-out: IZ; summary of the method: as §3
Bacillus subtilis = assay: Antimicrobial activity against Bacillus subtilis ATCC 6633 at 400 ug after 18 hrs by disc-diffusion method; type: functional; details: ATCC 6633, 18 h, read-out: IZ; summary of the method: as §3
Bacillus cereus = assay: Antimicrobial activity against Bacillus cereus ATCC 11778 at 400 ug after 18 hrs by disc-diffusion method; type: functional; details: ATCC 11778, 18 h, read-out: IZ; summary of the method: as §3
Enterococcus hirae = assay: Antimicrobial activity against Enterococcus hirae ATCC 10541 at 400 ug after 18 hrs by disc-diffusion method; type: functional; details: for zone of inhibition at 400 µg/disc: ATCC 10541, 18 h, read-out: IZ; summary of the method: as §3
Enterococcus faecalis = assay: Antimicrobial activity against Enterococcus faecalis ATCC 29212 at 400 ug after 18 hrs by disc-diffusion method; type: functional; details: ATCC 29212, 18 h, read-out: IZ; summary of the method: as §3
Micrococcus luteus [15] = assay: Antimicrobial activity against Micrococcus luteus ATCC 10240 at 400 ug after 18 hrs by disc-diffusion method; type: functional; details: ATCC 10240, 18 h, read-out: IZ; summary of the method: as §3
Micrococcus luteus [16] = assay: Antimicrobial activity against Micrococcus luteus ATCC 9341 at 400 ug after 18 hrs by disc-diffusion method; type: functional; details: ATCC 9341, 18 h, read-out: IZ; summary of the method: as §3
Proteus vulgaris = assay: Antimicrobial activity against Proteus vulgaris NCTC 4635 at 400 ug after 18 hrs by disc-diffusion method; type: functional; summary of the method: as §3
Staphylococcus aureus [17] = assay: Antimicrobial activity against Staphylococcus aureus NCTC 4163 after 18 hrs by twofold serial microdilution method; type: functional; details: NCTC 4163, 18 h
Staphylococcus aureus [18] = assay: Antimicrobial activity against Staphylococcus aureus ATCC 25923 after 18 hrs by twofold serial microdilution method; type: functional; details: ATCC 25923, 18 h
Staphylococcus aureus [19] = assay: Antimicrobial activity against Staphylococcus aureus ATCC 6538 after 18 hrs by twofold serial microdilution method; type: functional; details: ATCC 6538, 18 h
Staphylococcus aureus [20] = assay: Antimicrobial activity against Staphylococcus aureus ATCC 29213 after 18 hrs by twofold serial microdilution method; type: functional; details: ATCC 29213, 18 h
[21] = system: Staphylococcus epidermidis; assay: Antimicrobial activity against Staphylococcus epidermidis ATCC 12228 after 18 hrs by twofold serial microdilution method; type: functional; details: ATCC 12228, 18 h
[22] = system: Staphylococcus epidermidis; assay: Antimicrobial activity against Staphylococcus epidermidis ATCC 35984 after 18 hrs by twofold serial microdilution method; type: functional; details: ATCC 35984, 18 h
[23] = system: Mycobacterium tuberculosis; assay: Antimycobacterial activity against Mycobacterium tuberculosis H37Rv ATCC 25618; type: functional
Summary of the method: (§4)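 Classical test-tube successive-dilution method in Youmans' modification of Proskauer and Beck liquid medium with 10% bovine serum. Inoculum came from 14-day cultures. DMSO stock was 10 mg/mL, diluted geometrically in medium. Tubes were incubated at 37 °C. Concentrations tested were 3.1, 6.2, 12.5, 25, 50 and 100 µg/ml. MIC is the minimum concentration inhibiting growth relative to compound-free tubes.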

[24] = system: Mycobacterium tuberculosis; assay: Antimycobacterial activity against drug-sensitive Mycobacterium tuberculosis Spec. 192; type: functional; summary of the method: as §4

Compound | CC50 [1] | EC50 [2] | EC50 [3] | CC50 [4] | EC50 [5] | CC50 [6] | EC50 (Yellow fever virus) | EC50 [7] | CC50 [8] | EC50 (Coxsackievirus B5) | EC50 (Poliovirus 1) | EC50 (Vaccinia virus) | EC50 (Human alphaherpesvirus 1) | zone of inhibition at 400 µg/disc (Staphylococcus aureus [9]) | zone of inhibition at 400 µg/disc (Staphylococcus aureus [10]) | zone of inhibition at 400 µg/disc (Staphylococcus aureus [11]) | zone of inhibition at 400 µg/disc (Staphylococcus aureus [12]) | zone of inhibition at 400 µg/disc [13] | zone of inhibition at 400 µg/disc [14] | zone of inhibition at 400 µg/disc (Bacillus subtilis) | further results
COC(=O)c1ccccc1NC(=S)Nc1cccc(C(F)(F)F)c1 | > 100 µM | > 100 µM | > 100 µM | > 100 µM | > 100 µM | > 100 µM | > 100 µM | > 100 µM | > 100 µM | > 100 µM | > 100 µM | > 100 µM | > 100 µM | 25 mm | 24 mm | 25 mm | 23 mm | 26 mm | 24 mm | 20 mm | zone of inhibition at 400 µg/disc (Bacillus cereus): 19 mm; zone of inhibition at 400 µg/disc (Enterococcus hirae): 11 mm; zone of inhibition at 400 µg/disc (Enterococcus faecalis): 14 mm; zone of inhibition at 400 µg/disc (Micrococcus luteus [15]): 24 mm; zone of inhibition at 400 µg/disc (Micrococcus luteus [16]): 25 mm; inhibition zone (IZ) (Proteus vulgaris): inactive; MIC (Staphylococcus aureus [17]): 32 µg/mL (≈ 90.3 µM); MIC (Staphylococcus aureus [18]): 32 µg/mL (≈ 90.3 µM); MIC (Staphylococcus aureus [19]): 32 µg/mL (≈ 90.3 µM); MIC (Staphylococcus aureus [20]): 32 µg/mL (≈ 90.3 µM); MIC [21]: 64 µg/mL (≈ 181 µM); MIC [22]: 64 µg/mL (≈ 181 µM); MIC [23]: > 100 µg/mL; MIC [24]: > 100 µg/mL
O=C(NC(=S)Nc1cccc(C(F)(F)F)c1)c1ccccc1 | > 100 µM | > 100 µM | > 100 µM | > 100 µM | > 100 µM | > 100 µM | > 100 µM | > 100 µM | > 100 µM | > 100 µM | > 100 µM | > 100 µM | > 100 µM | 17 mm | 17 mm | 17 mm | 17 mm | 17 mm | 16 mm | 17 mm | zone of inhibition at 400 µg/disc (Bacillus cereus): 14 mm; inhibition zone (IZ) (Enterococcus hirae): inactive; zone of inhibition at 400 µg/disc (Enterococcus faecalis): 12 mm; zone of inhibition at 400 µg/disc (Micrococcus luteus [15]): 19 mm; zone of inhibition at 400 µg/disc (Micrococcus luteus [16]): 17 mm; inhibition zone (IZ) (Proteus vulgaris): inactive; MIC (Staphylococcus aureus [17]): 32 µg/mL (≈ 98.7 µM); MIC (Staphylococcus aureus [18]): 32 µg/mL (≈ 98.7 µM); MIC (Staphylococcus aureus [19]): 32 µg/mL (≈ 98.7 µM); MIC (Staphylococcus aureus [20]): 32 µg/mL (≈ 98.7 µM); MIC [21]: 64 µg/mL (≈ 197 µM); MIC [22]: 64 µg/mL (≈ 197 µM); MIC [23]: > 100 µg/mL; MIC [24]: > 100 µg/mL
FC(F)(F)c1cccc(NC(=S)Nc2ccccc2)c1 | 39 µM | > 39 µM | > 39 µM | 49 µM | > 49 µM | 41 µM | > 41 µM | > 41 µM | 39 µM | > 39 µM | > 39 µM | > 39 µM | > 39 µM | 24 mm | 23 mm | 21 mm | 23 mm | 23 mm | 23 mm | 21 mm | zone of inhibition at 400 µg/disc (Bacillus cereus): 22 mm; zone of inhibition at 400 µg/disc (Enterococcus hirae): 25 mm; zone of inhibition at 400 µg/disc (Enterococcus faecalis): 15 mm; zone of inhibition at 400 µg/disc (Micrococcus luteus [15]): 22 mm; zone of inhibition at 400 µg/disc (Micrococcus luteus [16]): 24 mm; zone of inhibition at 400 µg/disc (Proteus vulgaris; NCTC 4635, 18 h, read-out: IZ): 11 mm; MIC (Staphylococcus aureus [17]): 16 µg/mL (≈ 54 µM); MIC (Staphylococcus aureus [18]): 16 µg/mL (≈ 54 µM); MIC (Staphylococcus aureus [19]): 16 µg/mL (≈ 54 µM); MIC (Staphylococcus aureus [20]): 16 µg/mL (≈ 54 µM); MIC [21]: 32 µg/mL (≈ 108 µM); MIC [22]: 16 µg/mL (≈ 54 µM); MIC [23]: 50 µg/mL (≈ 169 µM); MIC [24]: 50 µg/mL (≈ 169 µM)
